Active and inactive are the calls of the source. The calls are words filed in the database; no cut-off is given here.
Legend:
[1] = molecular target: Focal adhesion kinase 1 (Homo sapiens) (UniProt Q05397); assay: Inhibition of FAK-Y397 phosphorylation in human BT474 cells at 100 uM by Western blotting; type: cell-based; conditions: BT-474, TDE = time-dependent effect
Method in brief: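 BT474 cells given 100 μM for 1–24 h; Y397-FAK and total FAK normalized to β-actin by densitometry, expressed relative to untreated; three independent experiments, mean ± SE.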

BT-474 [2] = assay: Induction of apoptosis in human BT474 cells at 10 uM after 24 hrs by […] staining; type: functional
Method in brief: (§1)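 BT474 cells treated 24 h at various doses; apoptotic nuclei scored by Hoechst staining; means ± SD of four independent experiments versus untreated cells.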

BT-474 [3] = assay: Induction of apoptosis in human BT474 cells assessed as presence of apoptotic nuclei at 20 uM after 24 hrs by […] staining; type: functional, cell-based; method in brief: as §1
BT-474 [4] = assay: Induction of apoptosis in human BT474 cells assessed as cleavage of 89 kDa PARP at 1 uM after 24 hrs by Western blotting; type: functional, cell-based
Method in brief: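 BT474 cells treated at various doses; lysates immunoblotted with PARP antibody, scoring cleaved 89 kDa fragment.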

BT-474 [5] = assay: Effect on human BT474 cell survival assessed as cell detachment at 50 uM after 24 hrs by hemocytometer; type: functional
Method in brief: (§2)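 BT474 cells treated at a range of doses; detached cells counted on a hemacytometer; means ± standard errors of three independent experiments, versus untreated cells.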

[6] = molecular target: Focal adhesion kinase 1 (Homo sapiens) (UniProt Q05397); assay: Inhibition of total FAK phosphorylation in human BT474 cells at 100 uM by Western blotting; type: cell-based; conditions: BT-474, TDE = time-dependent effect
Method in brief: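 BT474 lysates immunoprecipitated with FAK antibody, blotted with phosphotyrosine antibody, then stripped and reprobed for FAK.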

BT-474 [7] = assay: Effect on human BT474 cell survival assessed as cell detachment at 10 uM after 24 hrs by hemocytometer; type: functional; method in brief: as §2
BT-474 [8] = assay: Induction of apoptosis in human BT474 cells at 20 uM after 24 hrs by […] staining; type: functional; method in brief: as §1
BT-474 [9] = assay: Inhibition of human BT474 cells adhesion on collagen coated plates at 100 uM after 3 hrs by crystal violet staining
C8161 = assay: Cytotoxicity against human C8161 cells assessed as decrease in cell viability at 100 uM after 24 hrs by MTT assay; type: functional, cell-based
Method in brief: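 Cells from breast cancer and melanoma lines were exposed to compound for 24 h and viability was read by MTT assay. A reference FAK inhibitor served as the control.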

Chain of Focal adhesion kinase 1 (Homo sapiens) (Q05397 2-1052 limits assumed): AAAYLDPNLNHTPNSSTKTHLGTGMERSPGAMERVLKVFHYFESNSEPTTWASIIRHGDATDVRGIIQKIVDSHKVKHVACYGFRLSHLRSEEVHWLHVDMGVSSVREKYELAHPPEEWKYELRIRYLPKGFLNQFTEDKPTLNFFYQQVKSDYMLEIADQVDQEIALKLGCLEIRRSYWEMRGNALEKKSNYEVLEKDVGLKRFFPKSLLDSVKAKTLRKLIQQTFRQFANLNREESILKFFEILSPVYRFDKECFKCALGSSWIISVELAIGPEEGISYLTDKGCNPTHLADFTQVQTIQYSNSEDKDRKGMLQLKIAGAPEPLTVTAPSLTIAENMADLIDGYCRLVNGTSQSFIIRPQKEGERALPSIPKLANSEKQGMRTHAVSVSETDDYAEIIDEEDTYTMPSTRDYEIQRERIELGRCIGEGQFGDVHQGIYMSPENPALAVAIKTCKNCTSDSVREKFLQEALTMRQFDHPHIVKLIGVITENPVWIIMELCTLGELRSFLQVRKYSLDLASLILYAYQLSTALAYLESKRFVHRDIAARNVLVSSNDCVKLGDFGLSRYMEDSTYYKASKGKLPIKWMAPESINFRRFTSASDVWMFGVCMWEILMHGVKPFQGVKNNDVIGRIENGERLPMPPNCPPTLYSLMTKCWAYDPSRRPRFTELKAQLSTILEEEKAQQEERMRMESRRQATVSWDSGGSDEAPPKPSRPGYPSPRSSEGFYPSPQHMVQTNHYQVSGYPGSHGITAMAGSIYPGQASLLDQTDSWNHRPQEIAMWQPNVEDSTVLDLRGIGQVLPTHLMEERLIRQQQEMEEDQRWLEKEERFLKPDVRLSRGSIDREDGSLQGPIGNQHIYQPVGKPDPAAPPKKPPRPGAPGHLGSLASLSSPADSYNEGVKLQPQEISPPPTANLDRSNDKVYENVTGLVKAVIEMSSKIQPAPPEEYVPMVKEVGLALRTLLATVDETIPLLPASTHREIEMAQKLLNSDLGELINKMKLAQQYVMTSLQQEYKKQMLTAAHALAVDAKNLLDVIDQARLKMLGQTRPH

SMILES | Activity [1] | Activity (BT-474 [2]) | Activity (BT-474 [3]) | Activity (BT-474 [4]) | Activity (BT-474 [5]) | Activity [6] | Activity (BT-474 [7]) | Activity (BT-474 [8]) | Activity (BT-474 [9]) | Activity (C8161)
CNC(=O)c1ccccc1Nc1nc(Nc2ccc(N3CCOCC3)cc2OC)ncc1Cl | tde | 35% | Active | Active | >80% | tde | 30% | 69% | Active | –
Brc1ccc(C[N+]23CN4CN(CN(C4)C2)C3)cc1 | – | – | – | – | – | – | – | – | – | Active

Reference: ChEMBL document CHEMBL1140207, “A small molecule inhibitor, 1,2,4,5-benzenetetraamine tetrahydrochloride, targeting the y397 site of focal adhesion kinase decreases tumor growth” (J Med Chem, 2008)
